tested on: not listed separately; test: Tmax in CD1 mouse plasma at 5 mg/kg, po via gavage by HPLC/MS analysis; format: ADME, organism-based; settings: not given
Outline: (§1)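 Female CD-1 mice, male SD rats or beagle dogs given 5 mg/kg by iv injection or oral gavage. Formulation was PEG300/propylene glycol/water 55/25/20, pH 6. Blood samples analysed by HPLC–MS/MS; parameters include AUC0-inf extrapolated to infinity and terminal half-life.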

Row | SMILES | Tmax
1 | Cc1c(Oc2cnc(C(=O)N[C@@H](CO)CC(F)(F)F)cn2)ccc2c1B(O)OC2 | 1 h
2 | CCC[C@H](CO)NC(=O)c1cnc(Oc2ccc3c(c2C)B(O)OC3)cn1 | 0.5 h
3 | Cc1c(Oc2cnc(C(=O)NCCO)cn2)ccc2c1B(O)OC2 | 1 h

tested on: not listed separately; test: AUC (0 to infinity) in CD1 mouse at 5 mg/kg, po via gavage by HPLC/MS analysis; format: ADME, organism-based; parameters: dose 5 mg/kg, time infinity, route oral; settings: in vivo

Row | SMILES | AUC(0-inf)
4 | Cc1c(Oc2cnc(C(=O)N[C@@H](CO)CC(F)(F)F)cn2)ccc2c1B(O)OC2 | 13400 ng·h/mL
5 | CCC[C@H](CO)NC(=O)c1cnc(Oc2ccc3c(c2C)B(O)OC3)cn1 | 21600 ng·h/mL
6 | Cc1c(Oc2cnc(C(=O)NCCO)cn2)ccc2c1B(O)OC2 | 29600 ng·h/mL

tested on: not listed separately; test: Terminal half life in CD1 mouse at 5 mg/kg, po via gavage by HPLC/MS analysis; format: ADME, organism-based; settings: in vivo, read-out: beta t1/2 (converted); outline: as §1

Row | SMILES | half-life
7 | Cc1c(Oc2cnc(C(=O)N[C@@H](CO)CC(F)(F)F)cn2)ccc2c1B(O)OC2 | 3 h
8 | CCC[C@H](CO)NC(=O)c1cnc(Oc2ccc3c(c2C)B(O)OC3)cn1 | 4.5 h
9 | Cc1c(Oc2cnc(C(=O)NCCO)cn2)ccc2c1B(O)OC2 | 3 h

tested on: not listed separately; test: Volume of distribution at steady state in CD1 mouse at 5 mg/kg, iv by HPLC/MS analysis; format: ADME, organism-based; settings: in vivo, read-out: Vdss; outline: as §1

Row | SMILES | Vd
10 | Cc1c(Oc2cnc(C(=O)N[C@@H](CO)CC(F)(F)F)cn2)ccc2c1B(O)OC2 | 0.741 L/kg
11 | CCC[C@H](CO)NC(=O)c1cnc(Oc2ccc3c(c2C)B(O)OC3)cn1 | 0.874 L/kg
12 | Cc1c(Oc2cnc(C(=O)NCCO)cn2)ccc2c1B(O)OC2 | 0.636 L/kg

tested on: Plasmodium berghei; test: Antimalarial activity against Plasmodium berghei infected in Swiss Webster mouse assessed as mouse survival rate at 200 mg/kg administered once daily via oral gavage for 4 consecutive days beginning 1 hr after infection measured on day 4 post infection relative to control; format: functional; settings: not given
Outline: (§2)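 P. berghei-infected erythrocytes taken from a previously infected mouse were injected intraperitoneally. Oral dosing, once daily for 4 consecutive days, began 1 h after infection, in polyethylene glycol 300/propylene glycol/water (55/25/20 by weight). Chloroquine at 30 mg/kg was the positive control, with a vehicle-only group. Percent survival was recorded daily from day 4 to day 20.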

Row | SMILES | survival at 200 mg/kg
13 | CCC[C@H](CO)NC(=O)c1cnc(Oc2ccc3c(c2C)B(O)OC3)cn1 | 100%
14 | Cc1c(Oc2cnc(C(=O)NCCO)cn2)ccc2c1B(O)OC2 | 100%

tested on: Plasmodium berghei; test: Antimalarial activity against Plasmodium berghei infected in Swiss Webster mouse assessed as mouse survival rate at 100 mg/kg administered once daily via oral gavage for 4 consecutive days beginning 1 hr after infection measured on day 4 post infection relative to control; format: functional; settings: not given
Outline: (§3)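 Mice given an intraperitoneal injection of P. berghei-infected erythrocytes taken from a previously infected animal. Oral dosing once daily for 4 consecutive days, starting 1 h after infection. Vehicle: polyethylene glycol 300/propylene glycol/water (weight ratio 55/25/20). Percent survival recorded daily from day 4 to day 20. Chloroquine 30 mg/kg and vehicle-only groups served as controls.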

Row | SMILES | survival at 100 mg/kg
15 | Cc1c(Oc2cnc(C(=O)N[C@@H](CO)CC(F)(F)F)cn2)ccc2c1B(O)OC2 | 100%
16 | CCC[C@H](CO)NC(=O)c1cnc(Oc2ccc3c(c2C)B(O)OC3)cn1 | 100%
17 | Cc1c(Oc2cnc(C(=O)NCCO)cn2)ccc2c1B(O)OC2 | 100%

tested on: Plasmodium berghei; test: Antimalarial activity against Plasmodium berghei infected in Swiss Webster mouse assessed as mouse survival rate at 3.7 mg/kg administered once daily via oral gavage for 4 consecutive days beginning 1 hr after infection measured on day 4 post infection relative to control; format: functional; settings: not given; outline: as §2

Row | SMILES | survival at 3.7 mg/kg
18 | Cc1c(Oc2cnc(C(=O)N[C@@H](CO)CC(F)(F)F)cn2)ccc2c1B(O)OC2 | 100%
19 | CCC[C@H](CO)NC(=O)c1cnc(Oc2ccc3c(c2C)B(O)OC3)cn1 | 100%
20 | Cc1c(Oc2cnc(C(=O)NCCO)cn2)ccc2c1B(O)OC2 | 100%

tested on: Plasmodium berghei; test: Antimalarial activity against Plasmodium berghei infected in Swiss Webster mouse assessed as mouse survival rate at 33 mg/kg administered once daily via oral gavage for 4 consecutive days beginning 1 hr after infection measured on day 5 post infection relative to control; format: functional; settings: not given; outline: as §2

Row | SMILES | survival at 33 mg/kg
21 | Cc1c(Oc2cnc(C(=O)N[C@@H](CO)CC(F)(F)F)cn2)ccc2c1B(O)OC2 | 100%
22 | CCC[C@H](CO)NC(=O)c1cnc(Oc2ccc3c(c2C)B(O)OC3)cn1 | 100%
23 | Cc1c(Oc2cnc(C(=O)NCCO)cn2)ccc2c1B(O)OC2 | 100%

tested on: Plasmodium berghei; test: Antimalarial activity against Plasmodium berghei infected in Swiss Webster mouse assessed as mouse survival rate at 1.2 mg/kg administered once daily via oral gavage for 4 consecutive days beginning 1 hr after infection measured on day 5 post infection relative to control; format: functional; settings: not given; outline: as §3

Row | SMILES | survival at 1.2 mg/kg
24 | Cc1c(Oc2cnc(C(=O)N[C@@H](CO)CC(F)(F)F)cn2)ccc2c1B(O)OC2 | 100%
25 | CCC[C@H](CO)NC(=O)c1cnc(Oc2ccc3c(c2C)B(O)OC3)cn1 | 100%
26 | Cc1c(Oc2cnc(C(=O)NCCO)cn2)ccc2c1B(O)OC2 | 100%

tested on: Plasmodium berghei; test: Antimalarial activity against Plasmodium berghei infected in Swiss Webster mouse assessed as mouse survival rate at 33 mg/kg administered once daily via oral gavage for 4 consecutive days beginning 1 hr after infection measured on day 6 post infection relative to control; format: functional; settings: not given; outline: as §2

Row | SMILES | survival at 33 mg/kg
27 | Cc1c(Oc2cnc(C(=O)N[C@@H](CO)CC(F)(F)F)cn2)ccc2c1B(O)OC2 | 100%
28 | CCC[C@H](CO)NC(=O)c1cnc(Oc2ccc3c(c2C)B(O)OC3)cn1 | 100%
29 | Cc1c(Oc2cnc(C(=O)NCCO)cn2)ccc2c1B(O)OC2 | 100%

tested on: Plasmodium berghei; test: Antimalarial activity against Plasmodium berghei infected in Swiss Webster mouse assessed as mouse survival rate at 11 mg/kg administered once daily via oral gavage for 4 consecutive days beginning 1 hr after infection measured on day 6 post infection relative to control; format: functional; settings: not given; outline: as §2

Row | SMILES | survival at 11 mg/kg
30 | Cc1c(Oc2cnc(C(=O)N[C@@H](CO)CC(F)(F)F)cn2)ccc2c1B(O)OC2 | 100%
31 | CCC[C@H](CO)NC(=O)c1cnc(Oc2ccc3c(c2C)B(O)OC3)cn1 | 100%
32 | Cc1c(Oc2cnc(C(=O)NCCO)cn2)ccc2c1B(O)OC2 | 100%

tested on: Plasmodium berghei; test: Antimalarial activity against Plasmodium berghei infected in Swiss Webster mouse assessed as mouse survival rate at 100 mg/kg administered once daily via oral gavage for 4 consecutive days beginning 1 hr after infection measured on day 7 post infection relative to control; format: functional; settings: not given; outline: as §3

Row | SMILES | survival at 100 mg/kg
33 | Cc1c(Oc2cnc(C(=O)N[C@@H](CO)CC(F)(F)F)cn2)ccc2c1B(O)OC2 | 100%
34 | CCC[C@H](CO)NC(=O)c1cnc(Oc2ccc3c(c2C)B(O)OC3)cn1 | 100%
35 | Cc1c(Oc2cnc(C(=O)NCCO)cn2)ccc2c1B(O)OC2 | 80%

tested on: Plasmodium berghei; test: Antimalarial activity against Plasmodium berghei infected in Swiss Webster mouse assessed as mouse survival rate at 33 mg/kg administered once daily via oral gavage for 4 consecutive days beginning 1 hr after infection measured on day 7 post infection relative to control; format: functional; settings: not given; outline: as §2

Row | SMILES | survival at 33 mg/kg
36 | Cc1c(Oc2cnc(C(=O)N[C@@H](CO)CC(F)(F)F)cn2)ccc2c1B(O)OC2 | 100%
37 | CCC[C@H](CO)NC(=O)c1cnc(Oc2ccc3c(c2C)B(O)OC3)cn1 | 100%
38 | Cc1c(Oc2cnc(C(=O)NCCO)cn2)ccc2c1B(O)OC2 | 0%

tested on: Plasmodium berghei; test: Antimalarial activity against Plasmodium berghei infected in Swiss Webster mouse assessed as mouse survival rate at 1.2 mg/kg administered once daily via oral gavage for 4 consecutive days beginning 1 hr after infection measured on day 7 post infection relative to control; format: functional; settings: not given; outline: as §3

Row | SMILES | survival at 1.2 mg/kg
39 | Cc1c(Oc2cnc(C(=O)N[C@@H](CO)CC(F)(F)F)cn2)ccc2c1B(O)OC2 | 0%
40 | CCC[C@H](CO)NC(=O)c1cnc(Oc2ccc3c(c2C)B(O)OC3)cn1 | 0%
41 | Cc1c(Oc2cnc(C(=O)NCCO)cn2)ccc2c1B(O)OC2 | 0%

tested on: Plasmodium berghei; test: Antimalarial activity against Plasmodium berghei infected in Swiss Webster mouse assessed as mouse survival rate at 33 mg/kg administered once daily via oral gavage for 4 consecutive days beginning 1 hr after infection measured on day 9 post infection relative to control; format: functional; settings: not given; outline: as §2

Row | SMILES | survival at 33 mg/kg
42 | Cc1c(Oc2cnc(C(=O)N[C@@H](CO)CC(F)(F)F)cn2)ccc2c1B(O)OC2 | 100%
43 | CCC[C@H](CO)NC(=O)c1cnc(Oc2ccc3c(c2C)B(O)OC3)cn1 | 0%

tested on: Plasmodium berghei; test: Antimalarial activity against Plasmodium berghei infected in Swiss Webster mouse assessed as mouse survival rate at 33 mg/kg administered once daily via oral gavage for 4 consecutive days beginning 1 hr after infection measured on day 10 post infection relative to control; format: functional; settings: not given; outline: as §2

Row | SMILES | survival at 33 mg/kg
44 | Cc1c(Oc2cnc(C(=O)N[C@@H](CO)CC(F)(F)F)cn2)ccc2c1B(O)OC2 | 60%

tested on: Plasmodium berghei; test: Antimalarial activity against Plasmodium berghei infected in Swiss Webster mouse assessed as mouse survival rate at 100 mg/kg administered once daily via oral gavage for 4 consecutive days beginning 1 hr after infection measured on day 11 post infection relative to control; format: functional; settings: not given; outline: as §3

Row | SMILES | survival at 100 mg/kg
45 | Cc1c(Oc2cnc(C(=O)N[C@@H](CO)CC(F)(F)F)cn2)ccc2c1B(O)OC2 | 0%
46 | CCC[C@H](CO)NC(=O)c1cnc(Oc2ccc3c(c2C)B(O)OC3)cn1 | 20%

tested on: Plasmodium berghei; test: Antimalarial activity against Plasmodium berghei infected in Swiss Webster mouse assessed as mouse survival rate at 100 mg/kg administered once daily via oral gavage for 4 consecutive days beginning 1 hr after infection measured on day 12 post infection relative to control; format: functional; settings: not given; outline: as §3

Row | SMILES | survival at 100 mg/kg
47 | CCC[C@H](CO)NC(=O)c1cnc(Oc2ccc3c(c2C)B(O)OC3)cn1 | 20%

tested on: Plasmodium berghei; test: Antimalarial activity against Plasmodium berghei infected in Swiss Webster mouse assessed as mouse survival rate at 100 mg/kg administered once daily via oral gavage for 4 consecutive days beginning 1 hr after infection measured on day 13 post infection relative to control; format: functional; settings: not given; outline: as §3

Row | SMILES | survival at 100 mg/kg
48 | CCC[C@H](CO)NC(=O)c1cnc(Oc2ccc3c(c2C)B(O)OC3)cn1 | 20%

tested on: Plasmodium falciparum; test: Antimalarial activity against Plasmodium falciparum 3D7 0087/N9 infected in NOD/SCID IL2R gamma null mouse assessed as reduction in parasitemia administered once daily via oral gavage for 4 consecutive days measured on day 4 post infection; format: functional; settings: 3D7 0087/N9, po, 96 h
Outline: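 Human-erythrocyte-engrafted NODscidIL2Rγnull mice carrying P. falciparum Pf3D70087/N9 in peripheral blood; compound given orally once daily for four consecutive days.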

Row | SMILES | ED90
49 | CCC[C@H](CO)NC(=O)c1cnc(Oc2ccc3c(c2C)B(O)OC3)cn1 | 2.5 mg/kg
